Laboratory results reported in ChEMBL document CHEMBL5705888, “Substrate specificity and inhibitors of LRRK2, a protein kinase mutated in Parkinson's disease” (Biochem J, 2009).
The source made the active and inactive calls. No cut-off for these calls is given here.

How the values were obtained:
[1] = biological target: Leucine-rich repeat serine/threonine-protein kinase 2 (Homo sapiens, UniProt Q5S007); experiment: Inhibition of LRRK2 in human Flp-In-T-REx-293 cells harboring GFP-tagged constitutively active G14V-Rho mutant assessed as inhibition of ERM phosphorylation at 10 uM incubated for 1 hr in presence of LRRKtide by immunoblot analysis; type: cell-based
How it was run: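 Flp-in T-REx cells carrying GFP-tagged G14V-Rho were left uninduced or induced with 1 μg/ml doxycycline. At 7 h, compound at 10 μM was added for 1 h. Cells were lysed in SDS lysis buffer, run on 4–12% gels and immunoblotted with pan-phospho-ERM antibody (1 μg/ml in milk/TBST containing 10 μg/ml LRRKtide).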

[2] = biological target: Serine/threonine-protein kinase N2 (Homo sapiens) (UniProt Q16513); experiment: Inhibition of PRK2 (unknown origin) at 1 uM incubated for 30 mins in presence of [gamma-33P]ATP by multidrop micro reagent based assay relative to control; values are per cent of control
[3] = biological target: Ribosomal protein S6 kinase alpha-3 (Homo sapiens) (UniProt P51812); experiment: Inhibition of RSK2 (unknown origin) at 1 uM incubated for 30 mins in presence of [gamma-33P]ATP by multidrop micro reagent based assay relative to control; values are per cent of control
[4] = biological target: Serine/threonine-protein kinase PAK 5 (Homo sapiens) (UniProt Q9P286); experiment: Inhibition of PAK5 (unknown origin) at 1 uM incubated for 30 mins in presence of [gamma-33P]ATP by multidrop micro reagent based assay relative to control; values are per cent of control
[5] = biological target: Aurora kinase B (Homo sapiens) (UniProt Q96GD4); experiment: Inhibition of Aurora B kinase (unknown origin) at 1 uM incubated for 30 mins in presence of [gamma-33P]ATP by multidrop micro reagent based assay relative to control; values are per cent of control
[6] = biological target: Leucine-rich repeat serine/threonine-protein kinase 2 (Homo sapiens, UniProt Q5S007, G2019S); experiment: Inhibition of GST-tagged LRRK2 G2019S mutant (1326 to 2527 residues) (unknown origin) using peptide as substrate incubated for 15 mins in presence of ATP by immunoblotting analysis
[7] = biological target: Mitogen-activated protein kinase 3 (Homo sapiens) (UniProt P27361); experiment: Inhibition of ERK1 (unknown origin) at 1 uM incubated for 30 mins in presence of [gamma-33P]ATP by multidrop micro reagent based assay relative to control; values are per cent of control
[8] = biological target: Mitogen-activated protein kinase 8 (Homo sapiens) (UniProt P45983); experiment: Inhibition of JNK1 (unknown origin) at 1 uM incubated for 30 mins in presence of [gamma-33P]ATP by multidrop micro reagent based assay relative to control; values are per cent of control
[9] = biological target: Mitogen-activated protein kinase 11 (Homo sapiens) (UniProt Q15759); experiment: Inhibition of p38beta MAPK (unknown origin) at 1 uM incubated for 30 mins in presence of [gamma-33P]ATP by multidrop micro reagent based assay relative to control; values are per cent of control
[10] = biological target: Protein kinase C alpha type (Homo sapiens) (UniProt P17252); experiment: Inhibition of PKCalpha (unknown origin) at 1 uM incubated for 30 mins in presence of [gamma-33P]ATP by multidrop micro reagent based assay relative to control; values are per cent of control
[11] = biological target: Myosin light chain kinase, smooth muscle (Homo sapiens) (UniProt Q15746); experiment: Inhibition of SmMLCK (unknown origin) at 1 uM incubated for 30 mins in presence of [gamma-33P]ATP by multidrop micro reagent based assay relative to control; values are per cent of control
[12] = biological target: Maternal embryonic leucine zipper kinase (Homo sapiens) (UniProt Q14680); experiment: Inhibition of MELK (unknown origin) at 1 uM incubated for 30 mins in presence of [gamma-33P]ATP by multidrop micro reagent based assay relative to control; values are per cent of control
[13] = biological target: Dual specificity mitogen-activated protein kinase kinase 1 (Homo sapiens) (UniProt Q02750); experiment: Inhibition of MKK1 (unknown origin) at 1 uM incubated for 30 mins in presence of [gamma-33P]ATP by multidrop micro reagent based assay relative to control; values are per cent of control
[14] = biological target: Tyrosine-protein kinase Yes (Homo sapiens) (UniProt P07947); experiment: Inhibition of YES1 (unknown origin) at 1 uM incubated for 30 mins in presence of [gamma-33P]ATP by multidrop micro reagent based assay relative to control; values are per cent of control
[15] = biological target: T1, Mitogen-activated protein kinase kinase kinase kinase 2 (Homo sapiens) (UniProt Q12851); experiment: Inhibition of GCK (unknown origin) at 1 uM incubated for 30 mins in presence of [gamma-33P]ATP by multidrop micro reagent based assay relative to control
T1 sequence (whole entry): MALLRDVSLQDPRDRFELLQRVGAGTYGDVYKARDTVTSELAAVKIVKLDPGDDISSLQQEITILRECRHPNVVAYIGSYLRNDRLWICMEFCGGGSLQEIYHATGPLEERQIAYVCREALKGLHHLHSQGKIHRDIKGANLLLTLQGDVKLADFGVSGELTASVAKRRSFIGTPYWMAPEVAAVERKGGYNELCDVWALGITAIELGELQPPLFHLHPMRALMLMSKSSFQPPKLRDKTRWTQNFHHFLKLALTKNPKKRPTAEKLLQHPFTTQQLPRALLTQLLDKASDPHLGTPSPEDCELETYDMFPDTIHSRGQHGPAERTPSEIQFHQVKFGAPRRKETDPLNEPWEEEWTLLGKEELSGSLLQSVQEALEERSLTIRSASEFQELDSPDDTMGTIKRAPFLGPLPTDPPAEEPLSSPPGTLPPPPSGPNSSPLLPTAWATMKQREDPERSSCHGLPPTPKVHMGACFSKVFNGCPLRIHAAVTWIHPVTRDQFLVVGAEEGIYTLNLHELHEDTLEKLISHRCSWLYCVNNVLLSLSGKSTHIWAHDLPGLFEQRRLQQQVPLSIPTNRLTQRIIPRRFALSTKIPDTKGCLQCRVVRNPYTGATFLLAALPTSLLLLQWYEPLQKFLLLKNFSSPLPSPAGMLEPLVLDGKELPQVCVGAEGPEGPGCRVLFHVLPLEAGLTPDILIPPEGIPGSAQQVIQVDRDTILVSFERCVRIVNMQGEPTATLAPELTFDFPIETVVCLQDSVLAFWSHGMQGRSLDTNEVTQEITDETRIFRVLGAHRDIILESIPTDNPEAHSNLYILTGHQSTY

[16] = biological target: Serine/threonine-protein kinase PAK 6 (Homo sapiens) (UniProt Q9NQU5); experiment: Inhibition of PAK6 (unknown origin) at 1 uM incubated for 30 mins in presence of [gamma-33P]ATP by multidrop micro reagent based assay relative to control

Sequence of Ribosomal protein S6 kinase alpha-3 (Homo sapiens) (P51812 whole entry): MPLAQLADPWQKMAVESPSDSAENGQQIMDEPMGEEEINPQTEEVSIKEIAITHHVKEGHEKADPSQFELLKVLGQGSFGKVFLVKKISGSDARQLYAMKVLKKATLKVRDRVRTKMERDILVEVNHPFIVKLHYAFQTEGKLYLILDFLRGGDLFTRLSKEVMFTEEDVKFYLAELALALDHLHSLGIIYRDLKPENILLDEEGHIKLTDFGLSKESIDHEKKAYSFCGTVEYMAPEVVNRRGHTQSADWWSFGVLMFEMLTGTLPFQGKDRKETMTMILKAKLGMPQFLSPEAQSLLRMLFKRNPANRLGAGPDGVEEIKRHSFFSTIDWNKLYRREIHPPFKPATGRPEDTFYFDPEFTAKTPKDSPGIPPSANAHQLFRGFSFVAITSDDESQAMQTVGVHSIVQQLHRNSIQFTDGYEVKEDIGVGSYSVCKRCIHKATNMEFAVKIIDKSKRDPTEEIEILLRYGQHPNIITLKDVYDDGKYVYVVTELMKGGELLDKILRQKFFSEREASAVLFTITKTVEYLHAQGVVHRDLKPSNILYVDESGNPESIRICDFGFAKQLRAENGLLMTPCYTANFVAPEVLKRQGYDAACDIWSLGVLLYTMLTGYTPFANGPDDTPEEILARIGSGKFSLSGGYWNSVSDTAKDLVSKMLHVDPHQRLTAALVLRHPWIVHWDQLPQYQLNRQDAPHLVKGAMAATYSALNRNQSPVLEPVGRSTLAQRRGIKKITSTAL
Sequence of Leucine-rich repeat serine/threonine-protein kinase 2 (Homo sapiens, UniProt Q5S007) (Q5S007 whole entry): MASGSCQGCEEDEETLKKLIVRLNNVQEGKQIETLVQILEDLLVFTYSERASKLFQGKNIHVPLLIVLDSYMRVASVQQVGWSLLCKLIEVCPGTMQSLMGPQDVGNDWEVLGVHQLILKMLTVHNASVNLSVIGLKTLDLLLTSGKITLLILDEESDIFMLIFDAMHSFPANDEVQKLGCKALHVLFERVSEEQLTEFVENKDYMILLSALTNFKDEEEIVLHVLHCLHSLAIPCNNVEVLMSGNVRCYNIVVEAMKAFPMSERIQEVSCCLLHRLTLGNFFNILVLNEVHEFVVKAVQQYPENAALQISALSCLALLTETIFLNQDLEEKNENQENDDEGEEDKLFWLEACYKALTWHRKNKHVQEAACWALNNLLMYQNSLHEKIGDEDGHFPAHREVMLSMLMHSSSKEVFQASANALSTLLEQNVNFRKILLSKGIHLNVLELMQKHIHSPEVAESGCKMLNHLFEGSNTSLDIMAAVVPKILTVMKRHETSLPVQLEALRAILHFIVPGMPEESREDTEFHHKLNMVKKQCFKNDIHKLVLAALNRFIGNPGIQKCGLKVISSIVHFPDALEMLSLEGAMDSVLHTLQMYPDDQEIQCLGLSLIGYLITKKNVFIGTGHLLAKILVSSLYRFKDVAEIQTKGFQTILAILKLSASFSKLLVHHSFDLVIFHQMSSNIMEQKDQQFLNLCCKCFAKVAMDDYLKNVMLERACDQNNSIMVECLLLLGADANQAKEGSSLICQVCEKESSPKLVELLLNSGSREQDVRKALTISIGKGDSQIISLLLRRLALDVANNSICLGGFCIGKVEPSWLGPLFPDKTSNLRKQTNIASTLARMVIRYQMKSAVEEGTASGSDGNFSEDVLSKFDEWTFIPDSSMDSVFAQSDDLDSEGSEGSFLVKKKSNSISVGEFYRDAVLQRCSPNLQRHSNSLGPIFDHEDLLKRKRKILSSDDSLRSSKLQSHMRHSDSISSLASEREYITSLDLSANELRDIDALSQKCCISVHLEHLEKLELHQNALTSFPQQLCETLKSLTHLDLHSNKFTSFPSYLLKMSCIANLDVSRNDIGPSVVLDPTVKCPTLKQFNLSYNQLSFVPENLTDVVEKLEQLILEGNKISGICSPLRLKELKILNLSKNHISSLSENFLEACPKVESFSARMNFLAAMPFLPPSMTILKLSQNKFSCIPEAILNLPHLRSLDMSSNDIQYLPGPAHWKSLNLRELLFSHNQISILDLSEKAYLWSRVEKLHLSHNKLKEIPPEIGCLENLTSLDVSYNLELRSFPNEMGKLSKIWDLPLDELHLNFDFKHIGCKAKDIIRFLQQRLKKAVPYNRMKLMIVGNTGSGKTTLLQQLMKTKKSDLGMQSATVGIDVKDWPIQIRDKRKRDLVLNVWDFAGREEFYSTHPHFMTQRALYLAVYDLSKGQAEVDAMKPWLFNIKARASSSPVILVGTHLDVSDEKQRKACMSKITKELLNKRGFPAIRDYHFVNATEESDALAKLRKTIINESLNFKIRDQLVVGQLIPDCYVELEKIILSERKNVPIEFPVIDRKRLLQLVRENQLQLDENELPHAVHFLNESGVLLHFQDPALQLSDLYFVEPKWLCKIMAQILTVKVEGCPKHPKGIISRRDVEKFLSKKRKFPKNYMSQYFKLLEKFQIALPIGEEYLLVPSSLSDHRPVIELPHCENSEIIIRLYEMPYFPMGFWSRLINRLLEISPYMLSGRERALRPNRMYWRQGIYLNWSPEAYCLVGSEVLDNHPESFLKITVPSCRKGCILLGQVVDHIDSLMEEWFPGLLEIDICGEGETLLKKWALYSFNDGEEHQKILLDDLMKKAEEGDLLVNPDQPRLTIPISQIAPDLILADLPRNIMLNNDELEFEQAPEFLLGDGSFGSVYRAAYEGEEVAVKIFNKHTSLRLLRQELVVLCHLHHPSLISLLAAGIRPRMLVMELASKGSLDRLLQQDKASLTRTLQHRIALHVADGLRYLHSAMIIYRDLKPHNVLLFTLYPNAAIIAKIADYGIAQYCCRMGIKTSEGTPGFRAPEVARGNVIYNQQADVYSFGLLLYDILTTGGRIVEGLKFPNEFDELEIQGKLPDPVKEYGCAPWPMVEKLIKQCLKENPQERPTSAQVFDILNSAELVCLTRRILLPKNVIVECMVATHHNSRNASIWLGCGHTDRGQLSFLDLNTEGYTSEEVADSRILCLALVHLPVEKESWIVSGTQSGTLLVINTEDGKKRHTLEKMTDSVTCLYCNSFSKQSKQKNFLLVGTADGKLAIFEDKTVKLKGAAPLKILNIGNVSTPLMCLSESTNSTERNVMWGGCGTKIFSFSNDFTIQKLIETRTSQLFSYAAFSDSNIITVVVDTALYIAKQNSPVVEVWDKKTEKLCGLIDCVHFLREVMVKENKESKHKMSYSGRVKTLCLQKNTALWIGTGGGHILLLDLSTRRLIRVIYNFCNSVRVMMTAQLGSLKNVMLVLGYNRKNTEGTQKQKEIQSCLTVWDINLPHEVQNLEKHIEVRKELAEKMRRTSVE
Sequence of Serine/threonine-protein kinase N2 (Homo sapiens) (Q16513 whole entry, looked up): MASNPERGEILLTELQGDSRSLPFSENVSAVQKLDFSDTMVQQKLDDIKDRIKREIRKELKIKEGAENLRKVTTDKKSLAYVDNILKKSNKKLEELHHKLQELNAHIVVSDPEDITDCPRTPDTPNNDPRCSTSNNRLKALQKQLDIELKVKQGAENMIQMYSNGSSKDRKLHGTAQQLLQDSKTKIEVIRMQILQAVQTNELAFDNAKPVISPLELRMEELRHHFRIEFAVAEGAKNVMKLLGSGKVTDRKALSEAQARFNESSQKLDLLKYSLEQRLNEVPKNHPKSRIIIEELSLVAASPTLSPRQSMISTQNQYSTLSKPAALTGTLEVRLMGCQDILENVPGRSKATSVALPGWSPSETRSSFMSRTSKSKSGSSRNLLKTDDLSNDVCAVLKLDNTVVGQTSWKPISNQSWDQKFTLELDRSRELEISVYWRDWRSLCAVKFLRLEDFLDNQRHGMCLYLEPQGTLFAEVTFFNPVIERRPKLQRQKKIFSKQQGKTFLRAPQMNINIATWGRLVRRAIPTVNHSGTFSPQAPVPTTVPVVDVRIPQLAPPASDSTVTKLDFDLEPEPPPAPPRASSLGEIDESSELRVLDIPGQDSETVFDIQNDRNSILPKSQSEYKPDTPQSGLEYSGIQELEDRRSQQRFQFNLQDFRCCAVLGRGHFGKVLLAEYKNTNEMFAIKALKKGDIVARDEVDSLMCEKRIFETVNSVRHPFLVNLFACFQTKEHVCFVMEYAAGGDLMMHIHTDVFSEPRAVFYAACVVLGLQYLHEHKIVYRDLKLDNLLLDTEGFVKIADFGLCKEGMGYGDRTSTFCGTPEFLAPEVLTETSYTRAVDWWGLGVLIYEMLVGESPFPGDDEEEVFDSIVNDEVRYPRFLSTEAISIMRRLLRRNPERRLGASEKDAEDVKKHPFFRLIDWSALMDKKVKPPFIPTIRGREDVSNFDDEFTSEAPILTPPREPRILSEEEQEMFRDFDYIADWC
Sequence of Mitogen-activated protein kinase 8 (Homo sapiens) (P45983 whole entry): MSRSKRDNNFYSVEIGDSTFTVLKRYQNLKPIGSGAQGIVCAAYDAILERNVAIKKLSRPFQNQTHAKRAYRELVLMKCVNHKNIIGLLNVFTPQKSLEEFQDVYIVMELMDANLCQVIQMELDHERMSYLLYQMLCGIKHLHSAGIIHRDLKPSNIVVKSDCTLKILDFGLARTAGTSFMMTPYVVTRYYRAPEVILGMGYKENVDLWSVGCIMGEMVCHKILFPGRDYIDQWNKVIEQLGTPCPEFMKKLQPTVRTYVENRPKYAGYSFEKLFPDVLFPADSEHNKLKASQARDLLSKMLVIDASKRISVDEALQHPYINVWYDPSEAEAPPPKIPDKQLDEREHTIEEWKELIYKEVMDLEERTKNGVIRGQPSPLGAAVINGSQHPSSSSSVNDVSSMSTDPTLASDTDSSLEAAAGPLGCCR
Sequence of Leucine-rich repeat serine/threonine-protein kinase 2 (Homo sapiens, UniProt Q5S007, G2019S) (Q5S007 whole entry G2019S, the tested form may be a part): as the sequence (Q5S007 whole entry) above, with G2019S counted along it
Sequence of Mitogen-activated protein kinase 3 (Homo sapiens) (P27361 whole entry): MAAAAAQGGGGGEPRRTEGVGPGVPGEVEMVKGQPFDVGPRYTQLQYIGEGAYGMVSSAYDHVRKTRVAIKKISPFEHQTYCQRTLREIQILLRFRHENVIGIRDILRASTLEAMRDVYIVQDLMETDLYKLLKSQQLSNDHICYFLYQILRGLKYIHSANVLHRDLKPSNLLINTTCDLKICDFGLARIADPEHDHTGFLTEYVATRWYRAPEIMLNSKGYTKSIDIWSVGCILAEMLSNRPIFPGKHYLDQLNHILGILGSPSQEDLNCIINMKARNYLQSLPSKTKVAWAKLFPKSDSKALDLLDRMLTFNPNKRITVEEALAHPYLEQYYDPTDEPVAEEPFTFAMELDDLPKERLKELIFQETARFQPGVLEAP

| SMILES | inhibition [1] | residual activity [2] [%] | residual activity [3] [%] | residual activity [4] [%] | residual activity [5] [%] | IC50 [6] [nM] | residual activity [7] [%] | residual activity [8] [%] | residual activity [9] [%] | residual activity [10] [%] | residual activity [11] [%] | residual activity [12] [%] | residual activity [13] [%] | residual activity [14] [%] | residual activity [15] [%] | residual activity [16] [%] |
| --- | --- | --- | --- | --- | --- | --- | --- | --- | --- | --- | --- | --- | --- | --- | --- | --- |
| C[C@@H](N)[C@H]1CC[C@H](C(=O)Nc2ccncc2)CC1 | inactive | – | – | – | – | – | – | – | – | – | – | – | – | – | – | – |
| Cc1cncc2cccc(S(=O)(=O)N3CCCNC[C@@H]3C)c12 | inactive | 70 | 76 | 100 | 11 | 150 | 105 | 96 | 107 | 70 | 96 | 70 | 69 | 76 | 56 | 103 |
| O=S(=O)(c1cccc2cnccc12)N1CCCNCC1 [FASUDIL] | – | – | – | – | – | > 30000 | – | – | – | – | – | – | – | – | – | – |
| CCn1c(-c2nonc2N)nc2cnc(Oc3cccc(NC(=O)c4ccc(OCCN5CCOCC5)cc4)c3)cc21 [GSK-269962A] | inactive | 2 | 24 | 102 | 36 | 2300 | 106 | 105 | 113 | 32 | 65 | 44 | 54 | 114 | 78 | 106 |
| CC1=C(C(=O)Nc2cc3cn[nH]c3cc2F)C(c2ccc(C(F)(F)F)cc2)CC(=O)N1 (stereo not given) | inactive | 40 | 48 | 107 | 59 | > 100000 | 90 | 111 | 97 | 82 | 73 | 83 | 61 | 58 | 97 | 109 |
| CCN(CC)CCNC(=O)c1c(C)[nH]c(/C=C2\C(=O)Nc3ccc(F)cc32)c1C | inactive | 81 | 41 | – | 29 | – | – | – | – | – | – | 17 | – | – | – | – |
